Assay results taken from ChEMBL document CHEMBL3227998, “Synthesis and pharmacological activity of 2,3,4,5,-tetrahydro-1,5-methano-1H-3-benzazepines” (J Med Chem, 1979).
Calls of active or inactive are those of the source. The rule behind the calls is not given here.

Columns and labels:
[1] = system: Mus musculus; assay: Analgesic activity in sc dosed mouse by eddy's hot-plate method; format: functional
Method in brief: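 Mice were given aqueous solutions of the oxalate salts subcutaneously. Antinociception was read by the Eddy hot-plate method, and analgesic potency was expressed as ED50 in mg/kg.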

[2] = system: Mus musculus; assay: (§1) Toxicity in sc dosed mouse; format: organism-based; settings: in vivo
[3] = as §1; format: organism-based; settings: in vivo
[4] = system: Mus musculus; assay: Inhibition of morphine-induced response in mouse at 3 mg/kg, sc by tail-flick antagonist assay; format: functional; set-up: scale not given: the % may be the effect or the level left; settings: route subcutaneous
[5] = system: Mus musculus; assay: Inhibition of morphine-induced response in mouse at 0.3 mg/kg, sc by tail-flick antagonist assay; format: functional; set-up: scale not given: the % may be the effect or the level left; settings: route subcutaneous
[6] = system: Mus musculus; assay: Inhibition of morphine-induced response in mouse at 1 mg/kg, sc by tail-flick antagonist assay; format: functional; set-up: scale not given: the % may be the effect or the level left; settings: route subcutaneous

For `CC(C)=CCN1CC2CC(C1)c1ccccc12.O=C(O)C(=O)O`, the Activity [1] was “inactive” and the Activity [2] was “Toxic”.
`c1ccc2c(c1)C1CCNCC2C1` (stereo not drawn) gave an ED50 [1] of 4.9 mg/kg.
With `c1ccc2c(c1)CC1CC2CCN1` (stereo not drawn) the ED50 [1] was 10.2 mg/kg.
Molecule `C=CCN1CC2CC(C1)c1ccccc12.O=C(O)C(=O)O` has an ED50 [1] of 15.6 mg/kg, an LD50 [3] of 47 mg/kg and an Activity [4] of 56%.
For `COc1ccc2c3c1O[C@H]1[C@@H](O)C=C[C@H]4[C@@H](C2)N(C)CC[C@@]341` [CODEINE], the ED50 [1] was 5.8 mg/kg.
In the case of `O=C(O)C(=O)O.c1ccc(CCN2CC3CC(C2)c2ccccc23)cc1`, the Activity [1] is reported as “inactive” and the Activity [2] is reported as “Non-toxic”.
In the case of `O=C(O)C(=O)O.c1ccc2c(c1)C1CC2CN(CC2CC2)C1`, the Activity [1] is reported as “inactive”, the Activity [2] is reported as “Toxic” and the Activity [5] is reported as 58%.
With `CCCN1CC2CC(C1)c1ccccc12.O=C(O)C(=O)O` the Activity [1] was “inactive”, the Activity [2] was “Toxic” and the Activity [6] was 47%.
With `CN1CC2CC(C1)c1ccccc12.O=C(O)C(=O)O` the Activity [1] was “inactive” and the Activity [2] was “Toxic”.
